From ChEMBL document CHEMBL1148485, “Synthesis and biological evaluation of new selective cytotoxic cyclolignans derived from podophyllotoxin” (J Med Chem, 2004)

Legend:
[1] = test system: HeLa; assay: Effect on cell cycle evaluated as proportion of cells in sub-G1 (apoptic cells) phase of the cell cycle at 10E-6 M for 72 hr in HeLa cells; type: functional, Homo sapiens
How it was run: (§1)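 HeLa cells were grown in DMEM with 10% heat-inactivated FCS and 2 mM L-glutamine at 37 °C in 5% CO2. They were exposed to 10^-6 to 10^-8 M for 24, 48 or 72 h. Then (3-5)×10^5 cells were fixed overnight in 70% ethanol at 4 °C, PBS-washed, and given 1 mg/mL RNase A plus 20 µg/mL propidium iodide for 1 h at room temperature. DNA content was read by flow cytometry. Sub-G1 (hypodiploid) % counted as apoptotic. Untreated controls were run in parallel. Representative of three independent experiments.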

[2] = test system: HeLa; assay: Effect on cell cycle evaluated as proportion of cells in S phase of the cell cycleG2/M at 10E-8 M for 72 hr in HeLa cells; type: functional, Homo sapiens; how it was run: as §1
[3] = test system: HeLa; assay: Effect on cell cycle evaluated as proportion of cells in sub-G1 phase (apoptic cells)of the cell cycle at 10E-8 M for 48 hr in HeLa cells; type: functional, Homo sapiens; how it was run: as §1
[4] = test system: HeLa; assay: Effect on cell cycle evaluated as proportion of cells in sub-G1 (apoptic cells) phase of the cell cycle at 10E-6 M for 48 hr in HeLa cells; type: functional, Homo sapiens; how it was run: as §1
[5] = test system: HT-29; assay: In vitro cytotoxicity against HT-29 (human colon carcinoma) cell line.; type: functional, cell-based; details: Homo sapiens, HT-29
[6] = test system: HeLa; assay: Effect on cell cycle evaluated as proportion of cells in S phase of the cell cycle at 10E-8 M for 72 hr in HeLa cells; type: functional, Homo sapiens; how it was run: as §1
[7] = test system: HeLa; assay: Effect on cell cycle evaluated as proportion of cells in G2/M phase of the cell cycle at 10E-8 M for 24 hr in HeLa cells; type: functional, Homo sapiens; how it was run: as §1
[8] = test system: HeLa; assay: Effect on cell cycle evaluated as proportion of cells in sub-G1 (apoptic cells) phase of the cell cycle at 10E-7 M for 72 hr in HeLa cells; type: functional, Homo sapiens; how it was run: as §1
[9] = test system: HeLa; assay: Effect on cell cycle evaluated as proportion of cells in G2/M phase of the cell cycle at 10E-8 M for 48 hr in HeLa cells; type: functional, Homo sapiens; how it was run: as §1
[10] = test system: HeLa; assay: Effect on cell cycle evaluated as proportion of cells in G0/G1 phase of the cell cycle at 10E-6 M for 48 hr in HeLa cells; type: functional, Homo sapiens; how it was run: as §1
[11] = test system: HeLa; assay: Effect on cell cycle evaluated as proportion of cells in G2/M phase of the cell cycle at 10E-6 M for 48 hr in HeLa cells; type: functional, Homo sapiens; how it was run: as §1
[12] = test system: HeLa; assay: Effect on cell cycle evaluated as proportion of cells in S phase of the cell cycle at 10E-7 M for 24 hr in HeLa cells; type: functional, Homo sapiens; how it was run: as §1
[13] = test system: HeLa; assay: Effect on cell cycle evaluated as proportion of cells in G2/M phase of the cell cycle at 10E-7 M for 72 hr in HeLa cells; type: functional, Homo sapiens; how it was run: as §1
[14] = test system: HeLa; assay: Effect on cell cycle evaluated as proportion of cells in sub-G1 phase (apoptic cells) of the cell cycle at 10E-6 M for 24 hr in HeLa cells; type: functional, Homo sapiens; how it was run: as §1
[15] = test system: HeLa; assay: Effect on cell cycle evaluated as proportion of cells in sub-G1 phase(apoptic cells) of the cell cycle at 10E-8 M for 72 hr in HeLa cells; type: functional, Homo sapiens; how it was run: as §1
[16] = test system: HeLa; assay: Effect on cell cycle evaluated as proportion of cells in S phase of the cell cycle at 10E-8 M for 48 hr in HeLa cells; type: functional, Homo sapiens; how it was run: as §1
[17] = test system: HeLa; assay: Effect on cell cycle evaluated as proportion of cells in S phase of the cell cycle at 10E-6 M for 24 hr in HeLa cells; type: functional, Homo sapiens; how it was run: as §1
[18] = test system: HeLa; assay: Effect on cell cycle evaluated as proportion of cells in sub-G1 phase (apoptic cells) of the cell cycle at 10E-7 M for 24 hr in HeLa cells; type: functional, Homo sapiens; how it was run: as §1
[19] = test system: HeLa; assay: Effect on cell cycle evaluated as proportion of cells in G0/G1 phase of the cell cycle at 10E-8 M for 48 hr in HeLa cells; type: functional, Homo sapiens; how it was run: as §1
[20] = test system: HeLa; assay: Effect on cell cycle evaluated as proportion of cells in G2/M phase of the cell cycle at 10E-6 M for 24 hr in HeLa cells; type: functional, Homo sapiens; how it was run: as §1
[21] = test system: HeLa; assay: Effect on cell cycle evaluated as proportion of cells in sub-G1 phase (apoptic cells )of the cell cycle at 10E-8 M for 24 hr in HeLa cells; type: functional, Homo sapiens; how it was run: as §1
[22] = test system: HeLa; assay: Effect on cell cycle evaluated as proportion of cells in G0/G1 phase of the cell cycle at 10E-7 M for 72 hr in HeLa cells; type: functional, Homo sapiens; how it was run: as §1
[23] = test system: HeLa; assay: Effect on cell cycle evaluated as proportion of cells in S phase of the cell cycle at 10E-7 M for 48 hr in HeLa cells; type: functional, Homo sapiens; how it was run: as §1
[24] = test system: HeLa; assay: Effect on cell cycle evaluated as proportion of cells in G2/M phase of the cell cycle at 10E-7 M for 24 hr in HeLa cells; type: functional, Homo sapiens; how it was run: as §1
[25] = test system: HeLa; assay: Effect on cell cycle evaluated as proportion of cells in S phase of the cell cycle at 10E-7 M for 72 hr in HeLa cells; type: functional, Homo sapiens; how it was run: as §1
[26] = test system: HeLa; assay: Effect on cell cycle evaluated as proportion of cells in G0/G1 phase of the cell cycle at 10E-7 M for 48 hr in HeLa cells; type: functional, Homo sapiens; how it was run: as §1
[27] = test system: HeLa; assay: Effect on cell cycle evaluated as proportion of cells in sub-G1 phase of the cell cycle at 10E-7 M for 48 hr in HeLa cells; type: functional, Homo sapiens; how it was run: as §1
[28] = test system: HeLa; assay: Effect on cell cycle evaluated as proportion of cells in G0/G1 phase of the cell cycle at 10E-6 M for 24 hr in HeLa cells; type: functional, Homo sapiens; how it was run: as §1
[29] = test system: HeLa; assay: Effect on cell cycle evaluated as proportion of cells in S phase of the cell cycle at 10E-8 M for 24 hr in HeLa cells; type: functional, Homo sapiens; how it was run: as §1
[30] = test system: HeLa; assay: Effect on cell cycle evaluated as proportion of cells in G0/G1 phase of the cell cycle at 10E-8 M for 72 hr in HeLa cells; type: functional, Homo sapiens; how it was run: as §1
[31] = Selectivity index is the ratio of IC50 of P-388 cell line to that of HT-29; type: functional
[32] = test system: HeLa; assay: Effect on cell cycle evaluated as proportion of cells in G0/G1 phase of the cell cycle at 10E-7 M for 24 hr in HeLa cells; type: functional, Homo sapiens; how it was run: as §1
[33] = test system: HeLa; assay: Effect on cell cycle evaluated as proportion of cells in G0/G1 phase of the cell cycle at 10E-6 M for 72 hr in HeLa cells; type: functional, Homo sapiens; how it was run: as §1
[34] = test system: HeLa; assay: Effect on cell cycle evaluated as proportion of cells in G2/M phase of the cell cycle at 10E-6 M for 72 hr in HeLa cells; type: functional, Homo sapiens; how it was run: as §1
[35] = test system: HeLa; assay: Effect on cell cycle evaluated as proportion of cells in G2/M phase of the cell cycle at 10E-7 M for 48 hr in HeLa cells; type: functional, Homo sapiens; how it was run: as §1
[36] = test system: HeLa; assay: Effect on cell cycle evaluated as proportion of cells in S phase of the cell cycle at 10E-6 M for 72 hr in HeLa cells; type: functional, Homo sapiens; how it was run: as §1
[37] = test system: HeLa; assay: Effect on cell cycle evaluated as proportion of cells in S phase of the cell cycle at 10E-6 M for 48 hr in HeLa cells; type: functional, Homo sapiens; how it was run: as §1
[38] = test system: HeLa; assay: Effect on cell cycle evaluated as proportion of cells in G0/G1 phase of the cell cycle at 10E-8 M for 24 hr in HeLa cells; type: functional, Homo sapiens; how it was run: as §1

COc1cc([C@@H]2c3cc4c(cc3[C@H](O)[C@H]3COC(=O)[C@H]23)OCO4)cc(OC)c1OC [PODOFILOX]
Activity [1]: 89.3% | Activity [2]: 0.2% | Activity [3]: 68.4% | Activity [4]: 62.3% | IC50 [5]: 0.024 µM | Activity [6]: 4.1% | Activity [7]: 71.7% | Activity [8]: 88.1% | Activity [9]: 5.8% | Activity [10]: 9.7% | Activity [11]: 18% | Activity [12]: 4.5% | Activity [13]: 0.2% | Activity [14]: 1.5% | Activity [15]: 81.8% | Activity [16]: 9.7% | Activity [17]: 4.2% | Activity [18]: 1.6% | Activity [19]: 16.1% | Activity [20]: 92.1% | Activity [21]: 1.4% | Activity [22]: 9.2% | Activity [23]: 10.5% | Activity [24]: 91.7% | Activity [25]: 2.5% | Activity [26]: 11% | Activity [27]: 59% | Activity [28]: 2.2% | Activity [29]: 4.3% | Activity [30]: 13.9% | Selectivity index [31]: 0.5 | Activity [32]: 2.2% | Activity [33]: 7.1% | Activity [34]: 0.2% | Activity [35]: 19.5% | Activity [36]: 3.4% | Activity [37]: 10% | Activity [38]: 22.6%
